High-throughput results as filed in PubChem BioAssay.
Apaf1 inhib: inhibitors of human Apaf-1 apoptosome, primary screen, biochemical, DEVD-Rh110 fluorescence, uHTS; Apoptotic protease-activating factor 1 (Homo sapiens), O14727; reconstituted apoptosome caspase-3 activity; inhibition, % at 20 µM; 330,000 compounds, 0.71% hits; AID 489030, 2010; active means inhibition of at least 40% at 20 µM;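 further: plate controls were DMSO wells for no effect and DEVD-CHO caspase inhibitor wells for full effect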
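Material: reconstituted apoptosome with Apaf-1, cytochrome c, caspase-9, procaspase-3, dATP; medium: pH 7.5 Hepes buffer with CHAPS, BSA, DTT; also added: cytochrome c and DEVD-Rh110 substrate; timing: 30 min plus 50 min, RT; signal: Rh110 fluorescence intensity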
UBC13 inh: UBC13 polyubiquitin chain formation inhibitors, primary screen, biochemical, TR-FRET, uHTS; Ubiquitin-conjugating enzyme E2 N (Homo sapiens), P61088; inhibition, % at 20 µM; 330,000 compounds, 0.47% hits; AID 485273, 2010; in the data active means inhibition above about 45%, passing the limit was not always enough
Target sequence (P61088 whole entry, looked up): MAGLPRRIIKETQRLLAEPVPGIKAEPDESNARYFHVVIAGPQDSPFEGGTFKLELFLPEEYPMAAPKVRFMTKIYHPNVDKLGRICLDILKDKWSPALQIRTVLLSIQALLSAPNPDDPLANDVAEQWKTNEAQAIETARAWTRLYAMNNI
UCH37 inh: inhibitors of human UCH37 deubiquitinase, primary screen, biochemical, Ub-AMC cleavage, fluorescence | AID 588478, 2011 | purified proteasome/UCH37 | inhibition, % (concentration not given with the values) | 330,000 compounds, 0.33% hits | Ubiquitin carboxyl-terminal hydrolase isozyme L5 (Homo sapiens), Q9Y5K5;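 active means mean inhibition over replicate wells above about 20%, limit read from the data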;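 further: 0% = compound-free wells with enzyme and 100% = wells lacking proteasome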
Target sequence (Q9Y5K5 whole entry, looked up): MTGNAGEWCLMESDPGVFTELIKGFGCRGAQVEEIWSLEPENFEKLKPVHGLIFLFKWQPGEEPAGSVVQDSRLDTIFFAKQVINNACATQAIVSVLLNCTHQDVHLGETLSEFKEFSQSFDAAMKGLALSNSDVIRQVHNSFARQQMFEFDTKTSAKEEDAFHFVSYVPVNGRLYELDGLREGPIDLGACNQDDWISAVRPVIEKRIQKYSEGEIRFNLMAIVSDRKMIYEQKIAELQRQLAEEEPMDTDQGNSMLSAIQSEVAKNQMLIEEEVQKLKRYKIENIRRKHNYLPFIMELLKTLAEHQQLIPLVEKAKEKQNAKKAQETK
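Test system – human UCH37 enzyme supplied as purified proteasome complex · Incubation – 30 min preincubation with enzyme, 25 min cleavage at room temperature · Detection – AMC fluorescence from Ub-AMC cleavage, excitation 355 nm, emission 460 nm · Benchmarks – no-proteasome wells (full inhibition) and compound-free wells (no inhibition)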
PREPL inh: PREPL enzyme inhibitors, primary screen, biochemical, fluorescence polarization; recombinant PREPL, fluorescence polarization activity-based probe; Prolyl endopeptidase-like (Homo sapiens), Q4J6C6; 320,000 compounds, 0.68% hits; inhibition, % at 5.96 µM;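 further: 0% = enzyme with DMSO and 100% = wells lacking enzyme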
PREPL inh cf: human PREPL enzyme inhibitors, confirmation, biochemical, fluorescence polarization | shares compounds with PREPL inh | inhibition, % at 5.96 µM | 2,000 compounds, 67% hits | recombinant PREPL, fluorescence polarization activity probe;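 further: 0% = protein with DMSO and 100% = wells lacking protein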
Numbers without * were called inactive. Only some compounds are listed: those with a hit (about 1.5% of all), similar ones and a draw of the others. Unless noted, no stated cut-off is given here; in the data, active means inhibition above about 43%; inactive means the rest.

Results for C=CCn1c(COc2ccc(OC)cc2)nnc1SC(C)C(=O)NC1CC1 (stereo not drawn) ?
Apaf1 inhib: -9.1; UBC13 inh: 8.3; UCH37 inh: 1.4; PREPL inh: 3.5

Results for COc1cc(C(=O)ON=C2C=CC(=O)C(C)=C2C)cc(OC)c1OC ?
UCH37 inh: 6.2

What do the screens show for `Cc1cccc(OCC(=O)NCC(=O)NN=Cc2c(C)[nH]c3ccccc23)c1`?
UCH37 inh: 6.5

What do the screens show for `CC(=O)c1ccc(Nc2ccc([N+](=O)[O-])c3nonc23)cc1`?
Apaf1 inhib: 4.3; UBC13 inh: -233.4; UCH37 inh: 8.0; PREPL inh: 13.2

How did CCOC(=O)C1CCN(C(=O)Nc2ccc3nc(-c4ccco4)c(-c4ccco4)nc3c2)CC1 do in these assays?
Apaf1 inhib: 69.8*; UBC13 inh: -12.3; UCH37 inh: -44.8; PREPL inh: 60.1*; PREPL inh cf: 64.0*

How did NC(Cc1ccc([N+](=O)[O-])cc1)=NOC(=O)C(c1ccccc1)c1ccccc1 do in these assays?
UCH37 inh: -0.8

How did C/C(=C\c1ccccc1)C1Nc2cccc3cccc(c23)N1 do in these assays?
Apaf1 inhib: 41.4*; UBC13 inh: -30.5; PREPL inh: 15.3

Results for CCOC(=O)N1CCC(NC(=O)C2CCN(C(=O)c3cc4oc(C)cc4n3Cc3c(F)cccc3Cl)CC2)CC1 ?
Apaf1 inhib: 19.8; UBC13 inh: 7.6; UCH37 inh: 5.2; PREPL inh: 54.9*; PREPL inh cf: 52.4*

Results for CCOC(=O)/C(=C/C1=CC(=C/N(C)C)/C(=O)O1)C(C)=O ?
Apaf1 inhib: -3.2; UBC13 inh: -78.0; UCH37 inh: 21.6*; PREPL inh: -3.0

What do the screens show for `O=c1c2ccc([N+](=O)[O-])cc2ncn1CCOc1ccccc1`?
Apaf1 inhib: 1.3; UBC13 inh: -0.5; PREPL inh: 44.4*; PREPL inh cf: 32.7

How did O=C(COc1ccc(Cl)cc1Cl)NCC(=O)NN=Cc1c[nH]c2ccccc12 do in these assays?
UCH37 inh: 6.4

Results for COc1ccc(/C=C2/C(=O)N(c3c(F)c(F)c(F)c(F)c3F)N=C2C)cc1 ?
Apaf1 inhib: 53.8*; UBC13 inh: -18.2; UCH37 inh: 1.3; PREPL inh: 5.0

How did COc1ccc(-c2oc3ncnc(NCCCN4CCOCC4)c3c2-c2ccc(OC)cc2)cc1 do in these assays?
Apaf1 inhib: 22.5; UBC13 inh: 32.3; UCH37 inh: -68.6; PREPL inh: 29.6

How did CCN1CCCC1CNC(=O)c1ccc2c(c1)NC(=O)/C(=C\c1ccc(OC)c(OC)c1)S2 (stereo not drawn) do in these assays?
Apaf1 inhib: 33.2; UBC13 inh: 23.3; UCH37 inh: 9.5; PREPL inh: 55.5*; PREPL inh cf: 61.1*

What do the screens show for `CCC(CO)Oc1cc(NCc2ccccc2C(F)(F)F)c2ncn(C(C)C)c2c1` (stereo not drawn)?
Apaf1 inhib: 37.0; UBC13 inh: 6.9; UCH37 inh: 1.5; PREPL inh: 47.8*; PREPL inh cf: 19.5

What do the screens show for `CN1C(=O)NC(c2ccccc2[N+](=O)[O-])C2=C1CCCC2=O` (stereo not drawn)?
Apaf1 inhib: 21.5; UBC13 inh: -39.4; UCH37 inh: 6.1; PREPL inh: 77.0*; PREPL inh cf: 14.2

How did Cc1ccc(S(=O)(=O)N2CCN(c3ccc4nnc(-c5ccccc5)n4n3)CC2)cc1 do in these assays?
UCH37 inh: 1.9

What do the screens show for `Cc1ccc(N=Nc2c(N)nn(-c3ccccc3)c2N)cc1`?
Apaf1 inhib: 8.5; UBC13 inh: -16.6; UCH37 inh: 10.2; PREPL inh: 62.3*

How did CCCCCOC(=O)Cn1c(=O)oc2ccccc21 do in these assays?
Apaf1 inhib: 2.0; UBC13 inh: 5.3; UCH37 inh: 4.0; PREPL inh: 6.3

Results for COc1ccc(NC(=O)CS(=O)CC(=O)Nc2ccc(OC)c(OC)c2)cc1 (stereo not drawn) ?
Apaf1 inhib: 1.4; UBC13 inh: -10.2; UCH37 inh: 0.6; PREPL inh: 8.8

What do the screens show for `CC(=NNC(=O)c1ccoc1C)c1cccc2ccccc12`?
UCH37 inh: 1.3
